ChEMBL document CHEMBL1944523, “Benzimidazolones: a new class of selective peroxisome proliferator-activated receptor γ (PPARγ) modulators” (J Med Chem, 2011)
The source made the active and inactive calls. The rule behind the calls is not given here.

Key:
COS-1 = assay: Binding affinity to human PPARgamma LBD Y473A mutant expressed in COS1 cells co-expressing GAL4 by scintillation proximity assay; assay type: cell-based
[1] = target: T1, Peroxisome proliferator-activated receptor gamma (Homo sapiens) (UniProt P37231); assay: Agonist activity at human PPARgamma expressed in COS-1 cells co-expressing with Gal4 by transactivation assay relative to rosiglitazone; assay type: functional, cell-based
T1 sequence (whole entry): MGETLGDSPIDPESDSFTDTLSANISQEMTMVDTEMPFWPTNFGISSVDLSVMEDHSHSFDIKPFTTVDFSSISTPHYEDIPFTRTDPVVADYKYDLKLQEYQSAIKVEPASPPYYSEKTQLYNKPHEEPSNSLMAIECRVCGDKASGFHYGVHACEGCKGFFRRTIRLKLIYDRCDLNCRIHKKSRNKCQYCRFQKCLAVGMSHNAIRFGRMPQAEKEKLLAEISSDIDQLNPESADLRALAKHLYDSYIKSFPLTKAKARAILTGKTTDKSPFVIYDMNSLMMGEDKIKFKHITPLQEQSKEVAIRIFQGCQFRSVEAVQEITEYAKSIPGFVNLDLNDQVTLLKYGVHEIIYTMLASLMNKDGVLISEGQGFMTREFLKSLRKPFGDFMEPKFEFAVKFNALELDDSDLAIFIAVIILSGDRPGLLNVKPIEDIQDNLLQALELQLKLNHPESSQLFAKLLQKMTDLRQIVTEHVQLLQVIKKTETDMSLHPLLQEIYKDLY
How it was run: (§1)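 GAL4-PPAR chimeric receptor transactivation in transiently co-transfected COS-1 cells with a GAL4-responsive reporter; potency as EC50 and maximum activation expressed relative to rosiglitazone; triplicate, mean reported.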

[2] = target: T1, Peroxisome proliferator-activated receptor gamma (Homo sapiens); assay: Binding affinity to human wild type PPARgamma LBD expressed in COS1 cells co-expressing GAL4 by scintillation proximity assay; assay type: cell-based; conditions: COS-1
Mus musculus [3] = assay: Antidiabetic activity in db/db C57BLKS/J-m +/+ Leprdb mouse assessed as reduction of glucose level at 10 mg/kg, po qd for 10 days measured on 11 relative to control; assay type: functional; parameters: scale not given: the % may be the effect or the level left
How it was run: (§2)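 Male db/db (C57BLKS/J-m +/+Leprdb) mice, 12−13 weeks old, seven per group, chow and water freely available; once-daily oral gavage in 0.25% methylcellulose vehicle for 11 days. Tail blood drawn just before next dose on days 0, 4, 7 and 11 for plasma glucose. Value is percent correction versus vehicle control; mean of n = 7; rosiglitazone 10 mpk positive control.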

[4] = Half life in rat at 0.5 mg/kg, iv and 2 mg/kg, po by LC-MS/MS analysis; assay type: ADME, organism-based; conditions: in vivo
How it was run: (§3)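 Rat pharmacokinetics: 2 mpk oral in 5% methylcellulose, 0.5 mpk iv in ethanol/PEG400/water (1/4/5). Blood sampled at set intervals; plasma acidified with 0.5 M formate buffer pH 3.0, acetonitrile-precipitated, quantified by LC−MS−MS against spiked control-plasma calibration curves.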

[5] = target: T2, Peroxisome proliferator-activated receptor gamma (Homo sapiens, UniProt P37231); assay: Agonist activity at human PPARgamma expressed in COS-1 cells co-expressing with Gal4 by transactivation assay; assay type: functional, cell-based; how it was run: as §1
T2 sequence (P37231 whole entry): T1 sequence (whole entry)

[6] = target: T3, Peroxisome proliferator-activated receptor delta (Homo sapiens, UniProt Q03181); assay: Binding affinity to PPARdelta by scintillation proximity assay
T3 sequence (Q03181 whole entry): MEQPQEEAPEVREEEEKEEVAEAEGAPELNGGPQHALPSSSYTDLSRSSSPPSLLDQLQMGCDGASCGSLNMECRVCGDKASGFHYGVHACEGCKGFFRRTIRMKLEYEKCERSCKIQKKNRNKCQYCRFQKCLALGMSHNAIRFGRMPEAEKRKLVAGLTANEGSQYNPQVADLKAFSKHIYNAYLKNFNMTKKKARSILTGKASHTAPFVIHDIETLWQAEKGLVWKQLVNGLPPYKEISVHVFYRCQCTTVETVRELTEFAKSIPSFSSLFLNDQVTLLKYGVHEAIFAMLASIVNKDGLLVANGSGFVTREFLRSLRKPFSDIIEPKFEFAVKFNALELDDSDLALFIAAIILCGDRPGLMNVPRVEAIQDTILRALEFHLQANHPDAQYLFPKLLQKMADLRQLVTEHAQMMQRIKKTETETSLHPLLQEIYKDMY
How it was run: (§4)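 Scintillation proximity binding assay on PPAR receptors giving IC50; mean of three determinations.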

[7] = Drug uptake in db/db C57BLKS/J-m +/+ Leprdb mouse at 10 mg/kg, po qd for 10 days measured in day 11 by LC-MS/MS analysis; assay type: ADME, organism-based; parameters: dose 10 mg/kg, route oral; conditions: in vivo
How it was run: (§5)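 Male db/db (C57BLKS/J-m +/+Leprdb) mice aged 12−13 weeks, seven per group, gavaged once daily with compound in 0.25% methylcellulose vehicle. Total compound exposure measured at study end: plasma acidified with 0.5 M formate buffer pH 3.0, protein precipitated with acetonitrile, quantified by LC−MS−MS against calibration curves in control plasma.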

[8] = target: T2, Peroxisome proliferator-activated receptor gamma; assay: Partial agonist activity at human PPARgamma LBD assessed as activation of PGC1 by HTRF assay; assay type: functional
[9] = target: T2, Peroxisome proliferator-activated receptor gamma; assay: Partial agonist activity at human PPARgamma LBD assessed as activation of CBP1-453 by HTRF assay; assay type: functional
[10] = target: T4, Peroxisome proliferator-activated receptor alpha (Homo sapiens, UniProt Q07869); assay: Binding affinity to human PPARalpha expressed in COS-1 by scintillation proximity assay; how it was run: as §4
T4 sequence (Q07869 whole entry): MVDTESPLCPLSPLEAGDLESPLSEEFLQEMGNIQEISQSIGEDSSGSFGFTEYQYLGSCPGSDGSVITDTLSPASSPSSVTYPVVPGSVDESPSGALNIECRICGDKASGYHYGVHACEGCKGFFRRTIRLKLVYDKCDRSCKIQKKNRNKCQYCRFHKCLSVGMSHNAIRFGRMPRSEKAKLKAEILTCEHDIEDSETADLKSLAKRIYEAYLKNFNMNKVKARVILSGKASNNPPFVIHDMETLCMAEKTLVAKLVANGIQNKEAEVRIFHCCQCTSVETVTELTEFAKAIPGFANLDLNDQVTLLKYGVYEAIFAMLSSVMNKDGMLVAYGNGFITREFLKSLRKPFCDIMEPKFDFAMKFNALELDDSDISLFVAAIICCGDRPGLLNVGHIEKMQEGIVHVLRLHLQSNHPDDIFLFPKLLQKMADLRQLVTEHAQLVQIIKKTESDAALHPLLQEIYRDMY

Rattus norvegicus [11] = assay: Plasma clearance in rat at 0.5 mg/kg, iv and 2 mg/kg, po by LC-MS/MS analysis; assay type: ADME, organism-based; conditions: in vivo; how it was run: as §3
Rattus norvegicus [12] = assay: Dose normalized AUC in rat at 2 mg/kg, po by LC-MS/MS analysis; assay type: ADME, organism-based; parameters: dose 2 mg/kg, route oral; conditions: in vivo; how it was run: as §3
[13] = Oral bioavailability in rat at 2 mg/kg by LC-MS/MS analysis; assay type: ADME, organism-based; conditions: in vivo; how it was run: as §3
[14] = target: T2, Peroxisome proliferator-activated receptor gamma; assay: Partial agonist activity at human PPARgamma LBD assessed as activation of PBP by HTRF assay; assay type: functional
[15] = target: T2, Peroxisome proliferator-activated receptor gamma; assay: Partial agonist activity at human PPARgamma LBD assessed as activation of Src-1 by HTRF assay; assay type: functional
[16] = target: T2, Peroxisome proliferator-activated receptor gamma; assay: Binding affinity to human PPARgamma by scintillation proximity assay; how it was run: as §4
Mus musculus [17] = assay: Antidiabetic activity in db/db C57BLKS/J-m +/+ Leprdb mouse assessed as reduction of glucose level at 30 mg/kg, po qd for 10 days measured on 11 relative to control; assay type: functional; parameters: scale not given: the % may be the effect or the level left; how it was run: as §2
Mus musculus [18] = assay: Toxicity in db/db C57BLKS/J-m +/+ Leprdb mouse assessed as increase in water content of epididymal fat pad at 10 to 50 mg/kg, po qd for 10 days measured on day 11 by vaccum drying method; assay type: organism-based; parameters: dose 10-50 mg/kg, route oral; conditions: in vivo, 240 h
How it was run: (§6)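 Male db/db mice, seven per group, gavaged daily in 0.25% methylcellulose; after day 11 dosing epididymal fat pads excised, weighed, vacuum centrifugal-dried over 24 h, reweighed to give water content; mean of seven determinations.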

Mus musculus [19] = assay: Antidiabetic activity in db/db C57BLKS/J-m +/+ Leprdb mouse assessed as reduction of glucose level at 20 mg/kg, po qd for 10 days measured on 11 relative to control; assay type: functional; parameters: scale not given: the % may be the effect or the level left; how it was run: as §2
Mus musculus [20] = assay: Toxicity in po dosed db/db C57BLKS/J-m +/+ Leprdb mouse assessed as increase in water content of epididymal fat pad administered qd for 10 days measured on day 11 by vaccum drying method; assay type: organism-based; conditions: in vivo, 240 h; how it was run: as §6
Rattus norvegicus [21] = assay: Antidiabetic activity in obese insulin resistant Zucker fa/fa rat assessed as decrease in free fatty acids level in plasma at 1 to 100 mg/kg qd for 7 days; assay type: functional, organism-based
How it was run: (§7)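 Obese insulin-resistant Zucker fa/fa rats (n = 8) dosed daily for 7 days with vehicle or compound. Tail-nick blood taken 1 day before dosing and 1 day after the seventh dose; plasma insulin by rat insulin RIA, free fatty acids and triglyceride by enzymatic kits per manufacturer instructions.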

[22] = AUC in db/db C57BLKS/J-m +/+ Leprdb mouse at 10 mg/kg, po qd for 10 days measured on day 11; assay type: ADME, organism-based; parameters: dose 10 mg/kg, route oral; conditions: plasma; how it was run: as §5
Rattus norvegicus [23] = assay: Antidiabetic activity in obese insulin resistant Zucker fa/fa rat assessed as decrease in triglyceride level in plasma at 1 to 100 mg/kg qd for 7 days; assay type: functional, organism-based; how it was run: as §7
Rattus norvegicus [24] = assay: Antidiabetic activity in obese insulin resistant Zucker fa/fa rat assessed as decrease in insulin level in plasma administered qd for 7 days
Rattus norvegicus [25] = assay: Antidiabetic activity in obese insulin resistant Zucker fa/fa rat assessed as decrease in insulin level in plasma at 1 to 100 mg/kg qd for 7 days; assay type: functional, organism-based; how it was run: as §7

SMILES | Activity (COS-1) | Emax [1] [%] | Activity [2] | Activity (Mus musculus [3]) [%] | half-life [4] [h] | EC50 [5] [nM] | IC50 [6] [nM] | AUC at 240 h [7] [µM·h] | EC50 [8] [nM] | EC50 [9] [nM] | IC50 [10] [nM] | clearance (Rattus norvegicus [11]) [mL/min/kg] | AUC/dose (Rattus norvegicus [12]) [µM·kg·h/mg] | bioavailability [13] [%] | EC50 [14] [nM] | EC50 [15] [nM] | IC50 [16] [nM] | further results
C[C@]1(c2cccc(Cn3c(=O)n(-c4noc5cc(Cl)ccc45)c4ccccc43)c2)OC(=O)NC1=O | Active | 101 | Active | 84 | – | – | – | – | – | – | – | – | – | – | – | – | – | –
COc1ccc2c(-n3c(=O)n(Cc4ccc(Cl)c(O[C@H](C)C(=O)O)c4)c4ccccc43)noc2c1 | – | 31 | – | – | 5 | 28.1 | > 50000 | 576 | 2 | > 50000 | > 50000 | 11.4 | 1.5 | 48 | 3 | > 50000 | 6.9 | Activity (Mus musculus [17]): 39%
C[C@]1(c2cccc(Cn3c(=O)n(-c4noc5cc(Cl)ccc45)c4ccccc43)c2)OC(O)=NC1=O | – | – | – | – | 3 | 102 | > 50000 | 1160 | – | – | > 50000 | 26.5 | 1.9 | 117 | – | – | 49.1 | Activity (Mus musculus [18]): Non-toxic
COc1ccc2c(-n3c(=O)n(Cc4cc([C@@]5(C)OC(=O)NC5=O)ccc4Cl)c4ccccc43)noc2c1 | – | 26 | – | – | 3.8 | 9.1 | > 50000 | 104 | 2 | > 50000 | > 50000 | 29.7 | 0.8 | 49 | 1820 | > 50000 | 9.9 | Activity (Mus musculus [19]): 29%
CN(CCOc1ccc(CC2SC(=O)NC2=O)cc1)c1ccccn1 (stereo not drawn) [ROSIGLITAZONE] | inactive | – | Active | 60 | – | – | – | – | – | – | – | – | – | – | – | – | – | Activity (Mus musculus [20]): Dose-dependent effect; Activity (Rattus norvegicus [21]): Active; AUC at 240 h [22]: 220 µM·h; Activity (Rattus norvegicus [23]): Active; ED50 (Rattus norvegicus [24]): 312 µM·h; Activity (Rattus norvegicus [25]): Active
